Compound activity deposited in PubChem BioAssay by several laboratories.
Hits are enriched below; roughly 6.5% of the tested compounds scored in any of these assays.
Calb biofilm kill: kills Candida albicans biofilms; inhibition, % at 6 µM; 85,000 compounds, 0.14% hits; C. albicans biofilm + clotrimazole, Alamar Blue;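 active means inhibition above 20%; inactive means inhibition below 20%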;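 further: preformed 24 hr biofilms exposed to compound for 48 hr; 0% = biofilm without compound and 100% = blank killed by clotrimazole plus chlorhexidine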
tolC growth inh: E. coli tolC mutant growth inhibition | growth inhibition, % at 10 µM (by protocol) | E. coli BW25113 tolC mutant growth, OD615 | 65,000 compounds, 2.2% hits;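 active means growth inhibition at or above a cutoff equal to the mean over every tested compound plus 3 SD, cut at about 60% in these data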;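 further: growth measured after 20 h incubation at 37 °C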
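test system = E. coli BW25113 ΔtolC::kan bacteria | medium = LB with kanamycin 50 µg/mL | signal = OD at 615 nm | schedule = 37 °C, 20 h exposure | evaluation = % inhibition of E. coli growth | compound dosing = one dose of 10 µM final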
PostGolgi yeast: growth inhibition of a yeast mutant, post-Golgi transport screen; post-Golgi transport phenotypic cell assay; inhibition, % at 10 µM; 98,000 compounds, 0.9% hits; AID 739;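 further: yeast cells grown in 1536-well plates; yeast grown about 18 h at 30C before absorbance read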
E coli WT exp: E. coli BW25113 growth inhibition, expanded screen. AID 710. growth inhibition, % at 100 µM. 98,000 compounds, 0.15% hits. OD600 absorbance;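 active means growth inhibition above about 50% at one test dose, limit read from the data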;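 further: growth measured after 20 h incubation at 37 °C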
PostGolgi ctrl: yeast control strain growth, post-Golgi counter-screen; AID 738; efflux-deficient yeast background strain, growth absorbance A615, 16 h; inhibition, % at 10 µM; 98,000 compounds, 5% hits
Pyk2 oligo antag: blocks oligomerization of human Pyk2 in cells; Q14289; Q293 cells, Pyk2 FERM NanoBiT luminescence; stronger effect = lower value; z-score (the deposit names both 25 µM and 10 µM); AID 1347419; 99,000 compounds, 0.83% hits;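 active means Z-score of -3 or lower, scaled per plate to the spread of control and sample wells; inactive means z-score above -3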;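 further: negative z-score means lost luminescence so less FERM oligomerization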
Target sequence (Q14289 whole entry, looked up): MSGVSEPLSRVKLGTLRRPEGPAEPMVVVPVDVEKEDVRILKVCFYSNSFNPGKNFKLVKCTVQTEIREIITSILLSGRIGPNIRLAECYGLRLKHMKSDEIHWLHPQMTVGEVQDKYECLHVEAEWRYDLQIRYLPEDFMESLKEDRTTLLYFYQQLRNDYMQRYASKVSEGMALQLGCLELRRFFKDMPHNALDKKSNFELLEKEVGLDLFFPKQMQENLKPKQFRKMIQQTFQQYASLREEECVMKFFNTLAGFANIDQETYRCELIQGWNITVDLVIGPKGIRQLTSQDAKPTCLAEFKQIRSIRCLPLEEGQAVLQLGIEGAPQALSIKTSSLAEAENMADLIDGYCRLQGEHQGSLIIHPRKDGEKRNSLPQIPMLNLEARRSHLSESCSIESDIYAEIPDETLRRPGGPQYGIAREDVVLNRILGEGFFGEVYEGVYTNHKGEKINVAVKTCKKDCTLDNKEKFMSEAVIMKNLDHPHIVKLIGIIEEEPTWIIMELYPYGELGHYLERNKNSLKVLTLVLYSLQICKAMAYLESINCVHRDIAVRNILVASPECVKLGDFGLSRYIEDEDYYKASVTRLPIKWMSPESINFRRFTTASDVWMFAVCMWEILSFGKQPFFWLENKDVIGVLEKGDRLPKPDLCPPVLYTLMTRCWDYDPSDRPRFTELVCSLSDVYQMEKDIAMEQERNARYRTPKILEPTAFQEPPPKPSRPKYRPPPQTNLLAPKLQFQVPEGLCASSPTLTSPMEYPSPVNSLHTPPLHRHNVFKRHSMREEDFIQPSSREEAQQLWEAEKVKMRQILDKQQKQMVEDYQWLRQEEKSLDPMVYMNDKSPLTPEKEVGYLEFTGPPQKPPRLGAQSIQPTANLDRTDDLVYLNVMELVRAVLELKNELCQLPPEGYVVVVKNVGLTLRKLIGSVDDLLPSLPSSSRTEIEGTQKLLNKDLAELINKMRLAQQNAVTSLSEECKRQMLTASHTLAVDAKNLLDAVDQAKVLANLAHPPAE
* marks the source's active call; other numbers are inactive results; / = no result shown. Unless noted, no stated cut-off is given here; in the data, active means inhibition above about 30%; inactive means the rest.

SMILES	Calb biofilm kill	tolC growth inh	PostGolgi yeast	E coli WT exp	PostGolgi ctrl	Pyk2 oligo antag
CCOC(=O)N1CCN(c2ncnc3c2[nH]c2ccc(F)cc23)CC1	/	/	-2.3	-5.0	7.1	-3.03*
CCCNC(=O)c1c(N)n(-c2cccc(OC)c2)c2nc3ccccc3nc12	-0.1	23.6	33.4*	-1.0	49.8*	-0.3
COc1cccc(-c2noc(-c3cccnc3)n2)c1	0.5	25.3	-2.6	2.0	9.4	-0.13
COc1ccc(/C=C/C(=O)Nc2cc(C(F)(F)F)ccc2Cl)cc1	/	/	-3.8	-6.0	-2.6	0.18
CC1CCN(c2ccc(C(=O)O)cc2NS(=O)(=O)c2ccc(Br)cc2)CC1	/	/	/	/	/	0.26
O=C(NCc1ccccc1)c1c(O)c2cccc3c2n(c1=O)CCC3	10.0	18.6	10.1	-13.0	9.3	-0.67
Cc1ccccc1C(=O)Nc1ccc2nc3n(c(=O)c2c1)CCC3	10.9	-7.3	-5.5	-4.0	15.3	/
N#Cc1nc(Cc2cccc3ccccc23)oc1NCCCN1CCOCC1	2.2	36.8	-0.3	26.0	-1.8	0.34
O=C(NNC(=O)c1cc(O)c(O)c(O)c1)NC1CCCCC1	/	/	-3.8	7.0	8.4	2
CN(C)/C=C1/Sc2ccccc2C1=O	1.8	-0.6	-4.0	13.0	9.4	-0.34
CC1(C)Cc2c(C#N)c(SCc3ccccc3)nc(N3CCOCC3)c2CO1	9.0	25.5	-4.6	-7.0	38.0*	-2.39
Cc1ccc(C)c(S(=O)(=O)C(C#N)c2nc3ccccc3nc2N2CCCC2)c1 (stereo not drawn)	5.6	35.7	-5.3	-6.0	6.4	-0.01
CC(=O)OCCCNc1cc(Sc2nc3ccccc3s2)c2nonc2c1[N+](=O)[O-]	/	/	-1.5	1.0	43.0*	-1.69
O=[N+]([O-])c1ccc(Oc2ccc(F)cc2)c2ccncc12	3.0	/	16.1	4.0	30.0	-0.77
O=C(Nc1nnc(-c2ccc3c(c2)CCCC3)o1)C1CCCCC1	6.3	11.9	-0.8	-7.0	-0.1	/
CN(C)c1ncc(S(=O)(=O)c2ccc(Cl)cc2)c(-c2ccc(Cl)cc2Cl)n1	/	/	2.3	-8.0	49.3*	0.45
O=C(Cn1c(O)c(/C=C2\C=Nc3ccc(Br)cc32)sc1=O)N1CCCC1	/	/	-1.6	-8.0	36.6*	-0.55
O=[N+]([O-])c1ccccc1N/N=C\c1ccccc1Cl	/	/	24.3	-3.0	5.8	0.79
CN(C)NC1CCS(=O)(=O)C1 (stereo not drawn)	/	/	-2.5	-1.0	6.7	0.09
CSc1ccc(S(=O)(=O)NCCSc2ccccn2)cc1	/	/	4.8	7.0	21.4	-0.32
COc1ccc(N2CCN(c3ncnc4c3[nH]c3ccccc34)CC2)cc1	-2.8	/	1.0	-2.0	13.4	-3.47*
Cc1cc(C)cc(-c2nc(-c3ccncc3)no2)c1	20.7*	4.7	-12.8	-7.0	8.3	/
Cc1cc(C(=O)CSc2nc3ccccc3o2)c(C)n1CC1CCCO1 (stereo not drawn)	5.7	/	-4.0	-9.0	8.1	0.31
CN1C(=O)N2CN(C3CCCCC3)CN3C(=O)N(C)C1C23 (stereo not drawn)	5.8	-14.9	3.7	0.0	1.0	0.18
CC(C)c1ccc(/C=C/C(=O)NC2=NCCS2)cc1	/	/	3.1	-6.0	33.5*	/
SMILES	Calb biofilm kill	tolC growth inh	PostGolgi yeast	E coli WT exp	PostGolgi ctrl	Pyk2 oligo antag
CCOc1ccccc1CNC(=O)c1cc2oc3ccccc3c2n1CC	-0.7	/	-6.7	-12.0	30.6*	-2
CCN(CC)CCn1c2ccccc2c2cnc(N)c(C#N)c21	6.6	/	1.6	22.0	51.5*	-0.46
CC1CCCCN1c1cc(C#N)c(C#N)cc1[N+](=O)[O-] (stereo not drawn)	/	/	-1.1	3.0	43.4*	-0.85
COc1cccc(OC)c1-c1nn2c(-c3ccccc3Cl)nnc2s1	7.2	20.3	-3.4	-1.0	37.7*	-3.02*
O=C(CNS(=O)(=O)c1ccc2ccccc2c1)OCc1nnc(-c2ccccc2)o1	/	/	-4.5	-1.0	-4.0	1.09
CC(C)CC(=O)Nc1cc2nn(-c3ccccc3)nc2cc1Cl	53.0*	/	-5.4	-5.0	4.8	-0.26
Cn1c(C(=O)N2CCCc3ccccc32)cc2sccc21	2.1	50.4	-5.5	3.0	12.5	-1
O=C(Nc1ccon1)c1csc2ccccc12	1.3	4.5	-3.7	-7.0	8.8	0.05
O=c1[nH]ncn2cccc12	/	-28.0	-3.8	17.0	-2.1	-0.84
CCn1c2ccccc2c2cc(/C=N/n3cn[nH]c3=S)ccc21	8.9	/	3.5	7.0	42.7*	-1.09
Cc1ccc(C(=O)O/N=C/c2c(N3CCOCC3)n(C)c3ccccc23)cc1	/	/	15.6	7.0	32.4*	-0.27
OCc1nc2ccccc2n1CCCOc1ccc(Br)cc1	9.0	67.0*	0.8	9.0	45.2*	0.11
COc1cc(OC)cc(-c2cc3nc4c(c(N5CCN(c6cnccn6)CC5)n3n2)CCCC4)c1	12.5	-2.2	/	/	/	/
O=C1CN(C(=O)COC(=O)CCSc2ccccc2Cl)c2ccccc2N1	/	/	8.0	2.0	-3.3	1.33
COc1cccc(NC(=O)CSc2nnc(-c3cc(-c4ccccn4)nc4ccccc34)o2)c1	8.1	12.3	-7.5	2.0	50.4*	-0.23
Cn1c(SCc2ccccn2)nnc1-c1ccncc1	0.4	-11.4	0.7	4.0	0.6	-0.06
Cc1cc(C)n(-c2nc3sc4c(c3c(=O)[nH]2)CCCC4)n1	6.8	/	98.7*	-4.0	98.0*	/
CC(C)(C)c1cc(Br)ccc1OCC(=O)Nc1ncn[nH]1	2.8	9.3	6.8	-7.0	30.4*	-0.06
O=C(c1ccco1)N1CCN(C(c2cccs2)c2nnnn2C2CCCCC2)CC1 (stereo not drawn)	7.8	-11.3	2.6	5.0	-4.3	-0.89
O=C(Nc1cc(Cl)ccc1Cl)C1CC(=O)N(c2ccc(Br)cc2)C1 (stereo not drawn)	1.9	/	-4.3	5.0	5.8	0.57
O=C(Oc1ccc(/C=N/O)cc1)c1ccccc1	2.5	8.7	12.5	13.0	30.5*	1.73
COc1ccc(N2CCN(C(=N)/C(C(C)=O)=C(\C)O)CC2)cc1	2.3	/	4.7	-2.0	6.0	-0.35
CCc1cc2c(N3CCN(c4ccccc4)CC3)ncnc2s1	/	93.3*	-1.9	-9.0	48.3*	0.22
CCCCNc1nc(N(C)c2ccccc2)nc(-n2ccnc2)n1	-5.0	54.4	96.0*	-2.0	68.9*	-2.47
